Data as given in ChEMBL document CHEMBL5154945, “Discovery and Optimization of Pyrrolopyrimidine Derivatives as Selective Disruptors of the Perinucleolar Compartment, a Marker of Tumor Progression toward Metastasis” (J Med Chem, 2022).
Active and inactive are the calls of the source. The rule behind the calls is not given here.

What was measured:
[1] = test system: PC-3M; assay: Antiproliferative activity against human PC-3M cells expressing PTB/GFP fusion protein assessed as disruption of RNA synthesis marker RP-194 at 1 uM and measured after 1 hr by DAPI staining based immunofluorescence microscopy; assay type: functional, cell-based
In short: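 50,000 PC3M cells on chamber slides were treated with 1 μM compound for 1 h at 37 °C, then fixed in 4% paraformaldehyde for 15 min, permeabilized with 0.3% Triton X-100 and blocked in 3% BSA. Primary antibodies were anti-RPA194 (1:200) and anti-NOPP140 (1:100), overnight at 4 °C, followed by secondary antibodies and DAPI mounting. Confocal images at 63×, three images of about 200 cells per group; counts of bright objects were normalized to DAPI-stained nuclei.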

[2] = Cytotoxicity against human PC-3M cells expressing PTB/GFP fusion protein assessed as reduction in ATP level and measured after 24 to 48 hrs by ATPlite luminescence assay; assay type: toxicity, cell-based
[3] = test system: PC-3M; assay: Antiproliferative activity against human PC-3M cells expressing PTB/GFP fusion protein assessed as cell growth inhibition at < 100 nM and measured every four hrs for 130 hrs by IncuCyte zoom live cell analysis; assay type: functional, cell-based; conditions: DDE = dose-dependent effect
In short: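 PC3M cells stably expressing GFP-PTB, grown in DMEM with 10% FBS and 1% penicillin/streptomycin, seeded at 1.25×10^4 cells/ml in 384-well plates and left overnight at 37 °C, 5% CO2. Compound added in DMEM to give 11 final concentrations from 10 nM to 20 μM. Brightfield images were taken every 4 h for about 130 h and scored as percent confluence.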

[4] = test system: PC-3M; assay: Antiproliferative activity against human PC-3M cells expressing PTB/GFP fusion protein assessed as inhibition of nucleolar volume measured after 24 hrs by Nucleolar-id Green Detection based confocal microscopic analysis; assay type: functional, cell-based
[5] = Tmax in female BALB/c mouse at 5 mg/kg, ip and measured upto 48 hrs by LC-MS/MS analysis; assay type: ADME, organism-based; conditions: in vivo
In short: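 Fed female BALB/c mice, about 6–8 weeks old and 25–30 g, received a single IP dose of 5 or 25 mpk in NMP/PEG400/HP-β-CD aqueous vehicle (0.5 mg/mL for the 5 mpk dose). Three mice per time point were sampled up to 48 h by retro-orbital bleed under isoflurane into K2EDTA. Plasma was spun at 2000 g, 4 °C, frozen at -80 °C, and assayed by LC/MS/MS.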

[6] = Clast in male C57BL/6 mouse at 50 mg/kg, ip at 48 hrs by LC-MS/MS analysis; conditions: in vivo
[7] = AUC (0 to 48 hrs) in female BALB/c mouse at 25 mg/kg, ip at 48 hrs by LC-MS/MS analysis; assay type: ADME, organism-based; design: time 48 hrs, dose 25 mg/kg, route ip; conditions: in vivo
In short: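 Fed female BALB/c mice, about 6–8 weeks old and 25–30 g, received a single IP dose. The vehicle was 5-10% NMP + 20% PEG400 + 70-75% (25% HP-β-CD in water), with the drug at 2.5/0.5 mg/mL. Blood was taken by retro-orbital puncture under isoflurane into K2EDTA tubes, 3 mice per time point, over 48 h. Plasma was prepared at 2000 g, 5 min, 4 °C, and measured by LC/MS/MS.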

[8] = test system: K562; assay: Anticancer activity against human K562 cells assessed as cell growth inhibition; assay type: functional, cell-based; conditions: dose 1-100 µM, DDE = dose-dependent effect
[9] = test system: RPMI-8226; assay: Anticancer activity against human RPMI-8226 cells assessed as cell growth inhibition; assay type: functional, cell-based; conditions: dose 1-100 µM, DDE = dose-dependent effect
[10] = test system: HOP-62; assay: Anticancer activity against human HOP-62 cells assessed as cell growth inhibition; assay type: functional, cell-based; conditions: dose 1-100 µM, DDE = dose-dependent effect
[11] = test system: NCI-H522; assay: Anticancer activity against human NCI-H522 cells assessed as cell growth inhibition; assay type: functional, cell-based; conditions: dose 1-100 µM, DDE = dose-dependent effect
[12] = test system: HT-29; assay: Anticancer activity against human HT-29 cells assessed as cell growth inhibition; assay type: functional, cell-based; conditions: dose 1-100 µM, DDE = dose-dependent effect
[13] = test system: SW-620; assay: Anticancer activity against human SW-620 cells assessed as cell growth inhibition; assay type: functional, cell-based; conditions: dose 1-100 µM, DDE = dose-dependent effect
[14] = test system: SF-295; assay: Anticancer activity against human SF-295 cells assessed as cell growth inhibition; assay type: functional, cell-based; conditions: dose 1-100 µM, DDE = dose-dependent effect
[15] = test system: Malme-3M; assay: Anticancer activity against human Malme-3M cells assessed as cell growth inhibition; assay type: functional, cell-based; conditions: dose 1-100 µM, DDE = dose-dependent effect
[16] = test system: MDA-MB-435; assay: Anticancer activity against human MDA-MB-435 cells assessed as cell growth inhibition; assay type: functional, cell-based; conditions: dose 1-100 µM, DDE = dose-dependent effect
[17] = test system: SK-MEL-2; assay: Anticancer activity against human SK-MEL-2 cells assessed as cell growth inhibition; assay type: functional, cell-based; conditions: dose 1-100 µM, DDE = dose-dependent effect
[18] = test system: SK-MEL-5; assay: Anticancer activity against human SK-MEL-5 cells assessed as cell growth inhibition; assay type: functional, cell-based; conditions: dose 1-100 µM, DDE = dose-dependent effect
[19] = test system: UACC-257; assay: Anticancer activity against human UACC-257 cells assessed as cell growth inhibition; assay type: functional, cell-based; conditions: dose 1-100 µM, DDE = dose-dependent effect
[20] = test system: OVCAR-3; assay: Anticancer activity against human OVCAR-3 cells assessed as cell growth inhibition; assay type: functional, cell-based; conditions: dose 1-100 µM, DDE = dose-dependent effect
[21] = test system: A498; assay: Anticancer activity against human A498 cells assessed as cell growth inhibition; assay type: functional, cell-based; conditions: dose 1-100 µM, DDE = dose-dependent effect
[22] = molecular target: 5-hydroxytryptamine receptor 1B (Homo sapiens) (UniProt P28222); assay: Binding affinity to 5-HT1B receptor (unknown origin) at 10000 nM by radioligand displacement assay relative to control
Chain of 5-hydroxytryptamine receptor 1B (Homo sapiens) (P28222 whole entry): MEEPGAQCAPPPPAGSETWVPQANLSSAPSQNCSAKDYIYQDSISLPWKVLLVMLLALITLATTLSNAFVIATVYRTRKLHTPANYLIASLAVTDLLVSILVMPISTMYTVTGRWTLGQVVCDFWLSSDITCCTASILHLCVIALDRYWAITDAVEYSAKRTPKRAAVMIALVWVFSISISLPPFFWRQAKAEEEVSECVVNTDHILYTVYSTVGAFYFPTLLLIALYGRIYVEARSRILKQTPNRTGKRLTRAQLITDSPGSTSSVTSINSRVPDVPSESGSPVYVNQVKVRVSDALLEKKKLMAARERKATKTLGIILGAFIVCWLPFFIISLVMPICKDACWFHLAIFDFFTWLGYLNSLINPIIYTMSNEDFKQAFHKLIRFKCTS

[23] = molecular target: 5-hydroxytryptamine receptor 2B (Homo sapiens) (UniProt P41595); assay: Binding affinity to 5-HT2B receptor (unknown origin) at 10000 nM by radioligand displacement assay relative to control
Chain of 5-hydroxytryptamine receptor 2B (Homo sapiens) (P41595 whole entry): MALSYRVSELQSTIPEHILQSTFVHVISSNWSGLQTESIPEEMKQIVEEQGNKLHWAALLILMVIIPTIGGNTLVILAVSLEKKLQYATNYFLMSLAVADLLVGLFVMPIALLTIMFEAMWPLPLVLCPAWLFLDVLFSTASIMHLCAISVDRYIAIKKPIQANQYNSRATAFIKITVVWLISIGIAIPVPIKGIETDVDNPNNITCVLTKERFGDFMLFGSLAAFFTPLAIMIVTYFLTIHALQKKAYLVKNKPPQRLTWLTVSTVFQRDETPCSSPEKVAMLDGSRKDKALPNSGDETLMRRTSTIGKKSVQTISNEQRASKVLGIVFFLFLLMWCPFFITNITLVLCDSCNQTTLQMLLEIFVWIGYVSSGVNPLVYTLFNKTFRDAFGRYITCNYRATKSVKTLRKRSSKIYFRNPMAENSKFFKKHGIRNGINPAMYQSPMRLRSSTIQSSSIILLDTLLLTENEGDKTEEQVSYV

[24] = molecular target: 5-hydroxytryptamine receptor 2C (Homo sapiens) (UniProt P28335); assay: Binding affinity to 5-HT2C receptor (unknown origin) at 10000 nM by radioligand displacement assay relative to control
Chain of 5-hydroxytryptamine receptor 2C (Homo sapiens) (P28335 whole entry): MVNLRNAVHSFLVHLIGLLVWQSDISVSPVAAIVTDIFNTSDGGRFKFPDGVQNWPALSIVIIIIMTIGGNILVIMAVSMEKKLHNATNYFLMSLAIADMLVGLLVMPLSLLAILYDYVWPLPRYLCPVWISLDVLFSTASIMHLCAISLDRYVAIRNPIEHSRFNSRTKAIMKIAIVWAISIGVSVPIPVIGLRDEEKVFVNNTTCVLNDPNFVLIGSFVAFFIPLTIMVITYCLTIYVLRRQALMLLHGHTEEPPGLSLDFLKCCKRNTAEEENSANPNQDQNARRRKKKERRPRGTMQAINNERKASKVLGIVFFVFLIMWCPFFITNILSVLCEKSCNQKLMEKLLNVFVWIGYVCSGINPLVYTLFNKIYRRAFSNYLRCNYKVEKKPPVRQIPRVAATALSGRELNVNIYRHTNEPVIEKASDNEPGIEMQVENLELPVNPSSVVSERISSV

[25] = molecular target: 5-hydroxytryptamine receptor 3A (Homo sapiens) (UniProt P46098); assay: Binding affinity to 5-HT3 receptor (unknown origin) at 10000 nM by radioligand displacement assay relative to control
Chain of 5-hydroxytryptamine receptor 3A (Homo sapiens) (P46098 whole entry): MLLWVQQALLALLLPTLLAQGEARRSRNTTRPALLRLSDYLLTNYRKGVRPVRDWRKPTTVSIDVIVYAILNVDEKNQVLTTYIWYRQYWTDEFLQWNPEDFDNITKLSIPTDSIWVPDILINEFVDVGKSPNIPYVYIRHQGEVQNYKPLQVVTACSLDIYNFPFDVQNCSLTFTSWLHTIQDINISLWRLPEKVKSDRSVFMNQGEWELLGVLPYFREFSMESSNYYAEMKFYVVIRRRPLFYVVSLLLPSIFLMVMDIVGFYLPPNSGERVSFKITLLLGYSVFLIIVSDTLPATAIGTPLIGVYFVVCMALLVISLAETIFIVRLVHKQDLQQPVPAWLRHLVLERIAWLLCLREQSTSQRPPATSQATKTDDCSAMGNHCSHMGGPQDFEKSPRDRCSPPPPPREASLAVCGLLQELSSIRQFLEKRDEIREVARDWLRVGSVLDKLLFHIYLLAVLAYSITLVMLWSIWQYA

[26] = molecular target: 5-hydroxytryptamine receptor 6 (Homo sapiens) (UniProt P50406); assay: Binding affinity to 5-HT6 receptor (unknown origin) at 10000 nM by radioligand displacement assay relative to control
Chain of 5-hydroxytryptamine receptor 6 (Homo sapiens) (P50406 whole entry): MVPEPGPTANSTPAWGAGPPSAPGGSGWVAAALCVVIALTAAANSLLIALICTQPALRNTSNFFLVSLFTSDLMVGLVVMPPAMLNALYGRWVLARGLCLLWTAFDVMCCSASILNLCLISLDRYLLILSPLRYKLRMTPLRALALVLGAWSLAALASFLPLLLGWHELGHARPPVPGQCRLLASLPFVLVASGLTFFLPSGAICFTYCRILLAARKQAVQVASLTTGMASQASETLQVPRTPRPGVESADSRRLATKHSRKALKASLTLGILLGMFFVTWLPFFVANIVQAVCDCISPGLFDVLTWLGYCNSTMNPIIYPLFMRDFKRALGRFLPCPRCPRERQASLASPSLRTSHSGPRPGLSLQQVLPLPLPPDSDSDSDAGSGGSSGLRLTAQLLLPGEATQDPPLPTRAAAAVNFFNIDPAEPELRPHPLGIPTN

[27] = molecular target: D(2) dopamine receptor (Homo sapiens) (UniProt P14416); assay: Binding affinity to D2 receptor (unknown origin) at 10000 nM by radioligand displacement assay relative to control
Chain of D(2) dopamine receptor (Homo sapiens) (P14416 whole entry): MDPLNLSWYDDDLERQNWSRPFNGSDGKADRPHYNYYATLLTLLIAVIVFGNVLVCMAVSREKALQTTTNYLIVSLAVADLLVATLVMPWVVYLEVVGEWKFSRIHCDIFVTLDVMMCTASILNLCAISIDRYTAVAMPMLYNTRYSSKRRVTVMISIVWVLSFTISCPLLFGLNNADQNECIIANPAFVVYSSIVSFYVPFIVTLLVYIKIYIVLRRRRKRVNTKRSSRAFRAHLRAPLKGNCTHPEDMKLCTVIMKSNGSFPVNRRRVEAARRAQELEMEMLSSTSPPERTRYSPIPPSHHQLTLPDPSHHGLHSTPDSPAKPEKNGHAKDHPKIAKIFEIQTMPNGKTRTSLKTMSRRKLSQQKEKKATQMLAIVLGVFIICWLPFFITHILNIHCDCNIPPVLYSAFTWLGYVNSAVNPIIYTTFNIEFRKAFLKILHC

[28] = molecular target: D(4) dopamine receptor (Homo sapiens) (UniProt P21917); assay: Binding affinity to D4 receptor (unknown origin) at 10000 nM by radioligand displacement assay relative to control
Chain of D(4) dopamine receptor (Homo sapiens) (P21917 whole entry): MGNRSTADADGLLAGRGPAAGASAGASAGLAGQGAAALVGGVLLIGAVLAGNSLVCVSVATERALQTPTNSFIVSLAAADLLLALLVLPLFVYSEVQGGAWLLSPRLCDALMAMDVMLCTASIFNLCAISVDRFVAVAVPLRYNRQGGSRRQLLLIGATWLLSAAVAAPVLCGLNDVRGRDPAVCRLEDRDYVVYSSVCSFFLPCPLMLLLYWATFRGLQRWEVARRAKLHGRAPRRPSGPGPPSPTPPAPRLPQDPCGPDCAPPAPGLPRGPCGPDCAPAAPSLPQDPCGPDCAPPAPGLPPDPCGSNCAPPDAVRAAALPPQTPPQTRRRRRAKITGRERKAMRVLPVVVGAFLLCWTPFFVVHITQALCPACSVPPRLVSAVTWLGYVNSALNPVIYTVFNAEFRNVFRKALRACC

[29] = molecular target: Kappa-type opioid receptor (Homo sapiens) (UniProt P41145); assay: Binding affinity to KOR receptor (unknown origin) at 10000 nM by radioligand displacement assay relative to control
Chain of Kappa-type opioid receptor (Homo sapiens) (P41145 whole entry): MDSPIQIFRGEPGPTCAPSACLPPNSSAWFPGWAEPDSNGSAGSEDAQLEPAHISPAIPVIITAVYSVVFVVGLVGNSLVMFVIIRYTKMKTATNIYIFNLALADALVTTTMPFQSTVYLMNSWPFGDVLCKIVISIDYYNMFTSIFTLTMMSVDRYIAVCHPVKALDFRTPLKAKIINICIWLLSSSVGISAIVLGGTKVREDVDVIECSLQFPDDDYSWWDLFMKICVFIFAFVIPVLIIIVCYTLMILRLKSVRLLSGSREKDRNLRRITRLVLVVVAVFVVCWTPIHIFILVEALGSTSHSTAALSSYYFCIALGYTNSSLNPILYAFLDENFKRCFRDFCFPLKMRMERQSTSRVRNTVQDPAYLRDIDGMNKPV

[30] = molecular target: Muscarinic acetylcholine receptor M1 (Homo sapiens) (UniProt P11229); assay: Binding affinity to M1 receptor (unknown origin) at 10000 nM by radioligand displacement assay relative to control
Chain of Muscarinic acetylcholine receptor M1 (Homo sapiens) (P11229 whole entry): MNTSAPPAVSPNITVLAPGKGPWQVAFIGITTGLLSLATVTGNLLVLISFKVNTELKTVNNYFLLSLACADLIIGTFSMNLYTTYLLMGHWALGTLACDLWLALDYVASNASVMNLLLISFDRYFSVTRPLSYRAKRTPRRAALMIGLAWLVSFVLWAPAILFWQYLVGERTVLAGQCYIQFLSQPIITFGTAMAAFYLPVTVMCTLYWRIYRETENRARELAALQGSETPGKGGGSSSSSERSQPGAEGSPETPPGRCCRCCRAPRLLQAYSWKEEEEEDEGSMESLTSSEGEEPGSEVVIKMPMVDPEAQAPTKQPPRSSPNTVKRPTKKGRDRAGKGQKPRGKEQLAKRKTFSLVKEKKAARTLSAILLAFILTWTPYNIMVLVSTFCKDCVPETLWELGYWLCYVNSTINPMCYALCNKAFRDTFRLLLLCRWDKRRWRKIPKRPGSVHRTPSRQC

[31] = molecular target: Muscarinic acetylcholine receptor M4 (Homo sapiens) (UniProt P08173); assay: Binding affinity to M4 receptor (unknown origin) at 10000 nM by radioligand displacement assay relative to control
Chain of Muscarinic acetylcholine receptor M4 (Homo sapiens) (P08173 whole entry): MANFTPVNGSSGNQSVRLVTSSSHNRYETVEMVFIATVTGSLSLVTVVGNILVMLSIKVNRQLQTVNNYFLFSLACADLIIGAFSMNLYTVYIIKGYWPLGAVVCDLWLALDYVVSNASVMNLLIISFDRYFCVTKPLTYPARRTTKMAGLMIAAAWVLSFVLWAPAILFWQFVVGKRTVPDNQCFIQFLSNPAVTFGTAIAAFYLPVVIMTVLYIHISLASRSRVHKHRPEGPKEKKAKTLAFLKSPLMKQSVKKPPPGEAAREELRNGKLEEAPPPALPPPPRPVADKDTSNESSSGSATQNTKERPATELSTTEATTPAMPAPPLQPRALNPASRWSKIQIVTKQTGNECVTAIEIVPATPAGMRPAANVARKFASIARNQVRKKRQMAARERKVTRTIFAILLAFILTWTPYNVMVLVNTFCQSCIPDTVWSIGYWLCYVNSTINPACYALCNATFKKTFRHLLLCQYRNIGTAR

[32] = molecular target: Sigma non-opioid intracellular receptor 1 (Homo sapiens) (UniProt Q99720); assay: Binding affinity to sigma1 receptor (unknown origin) at 10000 nM by radioligand displacement assay relative to control
Chain of Sigma non-opioid intracellular receptor 1 (Homo sapiens) (Q99720 whole entry): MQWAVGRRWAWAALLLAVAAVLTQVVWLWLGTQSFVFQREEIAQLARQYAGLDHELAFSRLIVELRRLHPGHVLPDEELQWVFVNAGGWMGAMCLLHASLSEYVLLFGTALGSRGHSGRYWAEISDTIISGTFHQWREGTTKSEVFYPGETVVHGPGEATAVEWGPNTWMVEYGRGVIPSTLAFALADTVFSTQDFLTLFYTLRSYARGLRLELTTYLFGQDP

[33] = mouse, in vivo, ip, 50 mg/kg, 0.5 h

SMILES: N=c1c2c(-c3ccccc3)c(-c3ccccc3)n(Cc3ccccc3)c2ncn1[C@H]1CC[C@H](O)CC1 [ML-246]
- Activity [1]: Active
- IC50 [2]: 7.65 µM
- Activity [3]: Dde
- IC50 [4]: 0.61 µM
- Tmax [5]: 15 min
- concentration at 48 h [6]: 1.32 µM
- AUC [7]: 57.64 µM·h
- Activity [8]: Dde
- Activity [9]: Dde
- Activity [10]: Dde
- Activity [11]: Dde
- Activity [12]: Dde
- Activity [13]: Dde
- Activity [14]: Dde
- Activity [15]: Dde
- Activity [16]: Dde
- Activity [17]: Dde
- Activity [18]: Dde
- Activity [19]: Dde
- Activity [20]: Dde
- Activity [21]: Dde
- Activity [22]: < 50%
- Activity [23]: < 50%
- Activity [24]: < 50%
- Activity [25]: < 50%
- Activity [26]: < 50%
- Activity [27]: < 50%
- Activity [28]: < 50%
- Activity [29]: < 50%
- Activity [30]: < 50%
- Activity [31]: < 50%
- Activity [32]: < 50%
- Cmax [33]: 20.3 µM
